Compounds with a hit are over-represented: about 2.6% of the library has one in this group of screens.
ASAP1 GAP inh: ASAP1 ArfGAP inhibition; ASAP1-stimulated ARF1 GTP hydrolysis, GDP FP detection; inhibition, % at 16.5 µM; 360,000 tested, 0.19% active; AID 624377; in the data active means inhibition above about 25%
Target sequence (Q9ULH1 325-724 limits assumed): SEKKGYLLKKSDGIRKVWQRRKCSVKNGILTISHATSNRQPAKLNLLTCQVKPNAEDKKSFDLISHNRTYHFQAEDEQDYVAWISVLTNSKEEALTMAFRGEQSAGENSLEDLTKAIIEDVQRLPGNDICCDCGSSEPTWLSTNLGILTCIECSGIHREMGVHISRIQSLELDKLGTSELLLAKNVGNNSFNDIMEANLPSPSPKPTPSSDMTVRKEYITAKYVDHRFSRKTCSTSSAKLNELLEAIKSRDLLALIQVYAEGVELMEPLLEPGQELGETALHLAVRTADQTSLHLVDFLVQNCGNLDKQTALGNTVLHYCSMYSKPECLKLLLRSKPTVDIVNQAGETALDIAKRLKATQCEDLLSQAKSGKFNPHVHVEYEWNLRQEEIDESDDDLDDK
esBAF inh: SWI/SNF esBAF complex inhibition. mouse ES cells, Bmi1-luciferase knock-in reporter, 24 h; 100% = twice the neutral-well signal. reporter increase, % at 12.5 µM. 350,000 tested, 2% active. AID 602393; in the data active means activation above about 40%;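 further: a rise in the Bmi1 reporter signal indicates esBAF inhibition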
ARFGAP1 inhibitor: inhibits rat ARF GTPase activating protein 1. 360,000 tested, 0.26% active. Arfgap1-stimulated ARF1 GTP hydrolysis, GDP FP detection. Q62848. AID 651572. inhibition, % at 16.5 µM;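 active means inhibition above a per-plate limit, mean inhibition of low control wells plus 3 SD, cut at about 25% in these data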
Target sequence (Q62848 1-136 limits assumed): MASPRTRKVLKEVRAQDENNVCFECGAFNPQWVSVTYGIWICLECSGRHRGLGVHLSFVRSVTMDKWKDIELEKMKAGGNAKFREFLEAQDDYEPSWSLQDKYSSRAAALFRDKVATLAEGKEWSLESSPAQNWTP
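Assay system: Rat Arfgap1 GAP domain (His6, aa 1-136), purified enzyme | Buffer or medium: HEPES 25 mM pH 7.5, NaCl 150 mM, MgCl2, DTT | Schedule: GTP hydrolysis reaction 2 h at 25 °C | Signal: FP of antibody-bound GDP Alexa 633 tracer, ex 620/em 688 nm | Measure: Percent inhibition of Arfgap1-stimulated GTP hydrolysis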
SMARCA2 activ: activators of SMARCA2 function. MG213 cells, MMTV-luciferase reporter, dexamethasone, overnight. activation, % at 9.1 µM. 370,000 tested, 1% active; in the data active means activation above about 7.8%
Each line names hits and unclear results; the compound was inactive in the other large screens.

C[C@H]1CN([C@@H](C)CO)C(=O)c2cc(-c3cccc(F)c3)cnc2O[C@H]1CN(C)Cc1cccc(F)c1	none (no result: ASAP1 GAP inh, ARFGAP1 inhibitor, SMARCA2 activ)
O=[N+]([O-])c1ccccc1/C=N/NC1=NCCN1	none (no result: esBAF inh)
Cc1cccc(OCc2nc3ccccc3n2C)c1	esBAF inh 64.2
O=C(CCC1CCCCC1=O)c1ccccc1 (configuration not stated)	none
COc1ccc(NC(=O)N(C)C[C@H]2OCCCC[C@@H](C)Oc3ccc(NS(=O)(=O)c4cn(C)cn4)cc3C(=O)N([C@@H](C)CO)C[C@H]2C)cc1	none (no result: ASAP1 GAP inh, ARFGAP1 inhibitor, SMARCA2 activ)
O=C(NCCc1c[nH]c2ccccc12)c1ccc(F)cc1F	esBAF inh 57.2
Cc1cc(=O)oc2cc(NC(=O)c3ccccc3OC(F)F)ccc12	esBAF inh 53
COc1ccc(-c2nc3c4ccccc4ccn3c2CN2CCOCC2)cc1OC	esBAF inh 57
O=C1N=C(N2CCCCC2)SC1=C1CCCCC1	esBAF inh 75
CCOc1ccc2oc(C(=O)Nc3ccc(C)cn3)c(C)c2c1	esBAF inh 85.0
CCCc1nnc2c(N(C)S(=O)(=O)c3ccccc3)nc3ccccc3n12	none (no result: esBAF inh)
O=C(Nc1nc2c(F)c(F)c(F)cc2s1)c1ccco1	esBAF inh 53
O=C(OCC(=O)N1CCCCCC1)c1cccs1	esBAF inh 45.5
CN(C)C(=O)c1cccc(-c2ccc([C@@H]3[C@H]4CN(CC5CCOCC5)CCCCN4[C@H]3CO)cc2)c1	none (no result: ASAP1 GAP inh, ARFGAP1 inhibitor, SMARCA2 activ)
C=CCn1cccc(C(=O)Nc2ccc(SC)cc2)c1=O	esBAF inh 55
Cc1ccc(NC(=O)c2nnn(-c3cc(C)cc(C)c3)c2N)cc1	esBAF inh 48.5
COc1ccccc1-c1cnc(C(O)c2ccc(C)cc2)[nH]1 (configuration not stated)	esBAF inh 55
COc1cccc(NC(=O)Nc2ccc(C)c(Cl)c2)c1	esBAF inh 55.0
O=C(Nc1ccccc1)C(=O)Nc1ccccn1	SMARCA2 activ 8.0
CCc1ccc(O)c(-c2cc(C(=O)Nc3cccnc3)[nH]n2)c1	esBAF inh 56
CCc1sc(NC(C)=O)nc1-c1ccccc1	none
OC(c1ccccc1)c1ncc(-c2ccccc2F)[nH]1 (configuration not stated)	esBAF inh 62
Cc1ccc(C(=O)NNC(=O)c2ccc3ccccc3c2)cc1	esBAF inh 67
O=C(NCCc1ccccc1)c1cccc(NC(=O)C2CC2)c1	esBAF inh 52
CCOc1cccc2cc(-c3csc(NC(=O)CCC(=O)NCCN4CCCCC4C)n3)c(=O)oc12 (configuration not stated)	SMARCA2 activ 7.9
CCC(=O)N[C@@H]1CC[C@H](CC(=O)NCC2CCCCC2)O[C@H]1CO	none (no result: ASAP1 GAP inh, ARFGAP1 inhibitor, SMARCA2 activ)
CO[C@H]1CN(C)C(=O)c2cc(NS(=O)(=O)c3cn(C)cn3)ccc2OC[C@@H](C)N(Cc2cccc(F)c2)C[C@H]1C	none (no result: ASAP1 GAP inh, ARFGAP1 inhibitor, SMARCA2 activ)
O=C(Nc1ccccc1OC(F)F)c1cc2c(s1)CCC2	esBAF inh 44.4
O=C(CNC(=O)c1cccs1)N/N=C/c1ccccc1[N+](=O)[O-]	esBAF inh 59.9
CCOC(=O)c1[nH]c(C)c(C(=O)Nc2ccc(F)cc2)c1C	none
CN(C)c1ccc(N=Nc2ccccc2C(=O)OCC(=O)N2CCCC2)cc1	none (no result: esBAF inh)
O=C(Nc1cccc(C(F)(F)F)c1)c1c(O)c2ccccc2[nH]c1=O	none (no result: ASAP1 GAP inh, ARFGAP1 inhibitor, SMARCA2 activ)
O=C(NCc1ccccc1)c1cc(C2CCCN(C(=O)CCc3ccccc3)C2)on1 (configuration not stated)	none
CCc1ccccc1NC(=O)c1cnccn1	none
O=C(NCC1CCCO1)c1ccccc1 (configuration not stated)	none
O=C(Nc1ccccc1N1CCOCC1)c1ccc2ccccc2n1	esBAF inh 59
CCOC(=O)C(=Cc1ccc(-c2ccsc2C(=O)OC)o1)C(=O)OCC	none
CCS(=O)(=O)N1Cc2ccccc2CC1C(=O)N(C)CC(=O)Nc1cccc(F)c1 (configuration not stated)	esBAF inh 47
COc1cccc(CSc2nc3ccccc3[nH]2)c1	esBAF inh 54.4
COc1nc(Nc2ccc(C(C)C)cc2)nc(OC)n1	esBAF inh 57.7
CN(C)c1ccc(/C=N/NC(=O)c2ccc3nc[nH]c3c2)cc1	none
CCCCc1nc2cc(C(=O)NCc3ccccn3)ccc2o1	none
COc1ccc(-c2cc(-c3ccc(Cl)cc3)n[nH]2)c(O)c1	none (no result: esBAF inh)
CCS(=O)(=O)c1ccc2oc(Nc3ccc(OC)c(OC)c3)nc2c1	none
Nc1nc2ccc(OC(F)(F)F)cc2s1	esBAF inh 43
C[C@H]1CN([C@@H](C)CO)C(=O)c2cc(NS(=O)(=O)c3cccs3)ccc2O[C@@H]1CN(C)Cc1ccc(C(=O)O)cc1	none (no result: ASAP1 GAP inh, ARFGAP1 inhibitor, SMARCA2 activ)
COCCNC(=O)c1cc2c(=O)n3cccc(C)c3nc2n(Cc2ccncc2)c1=N	none
CCCc1cc(C(=O)Nc2cccc(Cl)c2C)no1	esBAF inh 58
Cc1cc(C(=O)COC(=O)C2=COCCO2)c(C)n1-c1ccc2c(c1)OCO2	none
CCS(=O)(=O)N1Cc2ccccc2CC1C(=O)Nc1ccc(NC(C)=O)cc1 (configuration not stated)	none (no result: esBAF inh)
CCN(C(=O)COC(=O)c1c(C)c(-c2ccccc2)nc2ccccc12)C1CCS(=O)(=O)C1 (configuration not stated)	none
O=C(Nc1ccc(CN2CCOCC2)cc1)c1ccccc1F	none
Cc1ccnc(Nc2nc(-c3ccc(Cl)cc3)cs2)c1	esBAF inh 66.9
CC(=O)Nc1ccc(NC(=O)c2cc(=O)c3ccc(C)cc3o2)cc1	none
O=C(CCN1CCCCC1)N[C@@H]1C=C[C@H](CC(=O)N2CCC(Cc3ccccc3)CC2)O[C@H]1CO	none (no result: ASAP1 GAP inh, ARFGAP1 inhibitor, SMARCA2 activ)
C[C@H](CO)N1C[C@H](C)[C@@H](CN(C)CC2CCCCC2)OCCCC[C@H](C)Oc2ccc(NS(=O)(=O)c3ccc(Cl)cc3)cc2C1=O	none (no result: ASAP1 GAP inh, ARFGAP1 inhibitor, SMARCA2 activ)
CCS(=O)(=O)N1Cc2ccccc2CC1C(=O)Nc1ccc(C)cc1 (configuration not stated)	esBAF inh 49
Cc1ccc(CSc2nc3ccncc3n2CC(=O)Nc2cc(C)cc(C)c2)cc1	esBAF inh 48.4
CC1(C)Cc2c(cnn2-c2ccc(F)cc2)C(NC(=O)C2=NNC(=O)CC2)C1 (configuration not stated)	esBAF inh 52
Cc1c(O)ccc(C(=O)COc2ccc(F)cc2)c1O	esBAF inh 80
Cc1ccc(S(=O)(=O)N(C)C[C@@H]2Oc3ccc(NS(=O)(=O)c4cn(C)cn4)cc3CC(=O)N([C@H](C)CO)C[C@H]2C)cc1	none (no result: ASAP1 GAP inh, ARFGAP1 inhibitor, SMARCA2 activ)
Clc1ccc(/C=N\Nc2ccccc2)cc1	esBAF inh 41.8
COC(=O)c1c(-c2ccc(OC)cc2)sc2cc3c(cc12)OCO3	esBAF inh 49.1
CCCN(C)C[C@@H]1Oc2cc(C#CCC3CCCC3)ccc2S(=O)(=O)N([C@H](C)CO)C[C@H]1C	none (no result: ASAP1 GAP inh, ARFGAP1 inhibitor, SMARCA2 activ)
Clc1cccc(Cl)c1Cn1ccc(C2CC2)n1	SMARCA2 activ 7.9 (no result: esBAF inh)
